Source: ChEMBL document CHEMBL3758141, “Cytotoxic C20 Diterpenoid Alkaloids from the Australian Endemic Rainforest Plant Anopterus macleayanus” (J Nat Prod, 2015)
pIC50: −log10 of the molar value.

Experiments:
LNCaP [1] = test: Cytotoxicity against human LNCAP cells after 72 hrs by AlamarBlue end point assay; assay type: functional, cell-based
Summary of the method: (§1)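 Cells in phenol-red-free RPMI-1640 at 37 °C, 5% CO2, with 5% FBS (DuCaP 10% FBS). Seeded per well for 24 h: LNCaP 4000, C4-2B 3000, DuCaP 15 000, BPH-1 3000, WPMY-1 2000. Compounds in DMSO were diluted in medium (final DMSO 0.3%). After 72 h, metabolic activity was read by AlamarBlue. Controls were a DMSO equivalent and vinblastine 25 nM.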

[2] = Cytotoxicity against human C4-2B cells after 72 hrs by AlamarBlue end point assay; assay type: functional, cell-based; conditions: LNCaP C4-2B; summary of the method: as §1
[3] = Cytotoxicity against human DuCaP cells after 72 hrs by AlamarBlue end point assay; assay type: functional, cell-based; summary of the method: as §1
[4] = Cytotoxicity against human BPH1 cells after 72 hrs by AlamarBlue end point assay; assay type: cell-based; conditions: BPH-1, 72 h; summary of the method: as §1
[5] = Cytotoxicity against human WPMY-1 cells after 72 hrs by AlamarBlue end point assay; assay type: cell-based; conditions: WPMY-1, 72 h; summary of the method: as §1
LNCaP [6] = test: Cytotoxicity against human LNCAP cells assessed as decrease in cell confluence measured every 2 hrs for 72 hrs by real-time live-cell imaging analysis relative to DMSO control; assay type: functional, cell-based
Summary of the method: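 LNCaP cells in phenol-red-free RPMI-1640 with 5% FBS were seeded at 4000 per well for 24 h. They were then treated with compounds diluted from DMSO (final DMSO 0.3%). The IncuCyte live-cell imager took images every 2 h for 72 h, and growth was tracked as increasing confluence. Controls were a DMSO equivalent and vinblastine 25 nM.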

LNCaP [7] = test: Selectivity index, ratio of IC50 for human BPH1 cells to IC50 for human LNCAP cells; assay type: functional
LNCaP [8] = test: Selectivity index, ratio of IC50 for human WPMY-1 cells to IC50 for human LNCAP cells; assay type: functional

Structure (SMILES) | pIC50 (LNCaP [1]) | pIC50 [2] | pIC50 [3] | pIC50 [4] | pIC50 [5] | Activity (LNCaP [6]) | Ratio IC50 (LNCaP [7]) | Ratio IC50 (LNCaP [8])
C=C1C[C@]23C[C@H](O)[C@]4(O)[C@@]5(C)C[C@H](O)C[C@]46C([C@H]2[C@H]1[C@@H](OC(=O)/C(C)=C/C)[C@@H](OC(=O)/C(C)=C/CO)[C@H]36)N(C)C5 (stereo partly drawn) | 6.42 | 6.47 | 6.45 | 6.75 | 6.48 |  |  | 
C=C1C[C@]23C[C@H](O)[C@]4(O)[C@@]5(C)C[C@H](O)C[C@]46C([C@H]2[C@H]1[C@@H](OC(=O)/C(C)=C/C)[C@@H](OC(=O)c1ccccc1)[C@H]36)N(C)C5 (stereo partly drawn) | 6.72 | 6.69 | 6.81 | 6.63 | 6.85 |  |  | 
C=C1C[C@@]23[C@H]4[C@H](OC(=O)/C(C)=C/CO)[C@H](OC(=O)/C(C)=C/C)[C@@H]1[C@@H]2C1N(C)C[C@]2(C)C[C@H](O)C[C@@]14[C@]2(O)[C@@H](O)[C@@H]3O (stereo partly drawn) | 7.14 | 6.87 | 7.15 | 6.87 | 6.81 |  |  | 
C=C1C[C@]23C[C@H](O)[C@]4(O)[C@@]5(C)C[C@H](O)C[C@]46C([C@H]2[C@H]1[C@@H](OC(=O)/C(C)=C/C)[C@@H](OC(=O)/C(C)=C/C)[C@H]36)N(C)C5 (stereo partly drawn) | 7.57 | 7.35 | 7.06 | 7.53 | 7.32 |  |  | 
C=C1C[C@@]23[C@H]4[C@H](OC(=O)/C(C)=C/C)[C@H](OC(=O)/C(C)=C/C)[C@@H]1[C@@H]2C1N(C)C[C@]2(C)C[C@H](O)C[C@@]14[C@]2(O)[C@@H](O)[C@@H]3O (stereo partly drawn) | 7.29 | 7.03 | 7.25 | 7.19 | 7.07 |  |  | 
C=C1C[C@]23C[C@H](OC(C)=O)[C@]4(O)[C@@]5(C)C[C@H](O)C[C@]46C([C@H]2[C@H]1[C@@H](OC(=O)/C(C)=C/C)[C@@H](OC(=O)/C(C)=C/C)[C@H]36)N(C)C5.O=C(O)C(F)(F)F (stereo partly drawn) | 8.51 | 8.21 | 8.06 | 7.94 | 8.18 | Dose-dependent effect | 3.7 | 2.1
C=C1C[C@@]23[C@H]4[C@H](OC(=O)c5ccccc5)[C@H](OC(=O)/C(C)=C/C)[C@@H]1[C@@H]2C1N(C)C[C@]2(C)C[C@H](O)C[C@@]14[C@]2(O)[C@@H](O)[C@@H]3O (stereo partly drawn) | 8.17 | 8.28 | 8.39 | 8.04 | 8.31 |  |  | 
CC[C@]1(O)C[C@@H]2CN(CCc3c([nH]c4ccccc34)[C@@](C(=O)OC)(c3cc4c(cc3OC)N(C)[C@H]3[C@@](O)(C(=O)OC)[C@H](OC(C)=O)[C@]5(CC)C=CCN6CC[C@]43[C@@H]65)C2)C1 [VINBLASTINE] | 8.49 | 8.62 | 8.43 | 8.42 | 8.38 |  |  | 
C=C1C[C@]23C[C@H](OC(C)=O)[C@]4(O)[C@@]5(C)C[C@H](O)C[C@]46C([C@H]2[C@H]1[C@@H](OC(=O)/C(C)=C/C)[C@@H](OC(=O)/C(C)=C/CO)[C@H]36)N(C)C5 (stereo partly drawn) | 7.96 | 8.15 | 8.00 | 7.94 | 8.02 |  |  | 
